The source made the active and inactive calls.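 Rule for the calls, unless noted: active = visually confirmed hit in the image check and inhibition above 20%; inconclusive = visually confirmed hit but inhibition not above 20%; inactive = no visual hit in the image check.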

Experiment [1] in a line: inhibitors of TNFa-induced NFkB p65 translocation, primary screen, imaging, HUVEC, MLSMR starter and 10KST1 sets (AID 438;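 active = inhibition above 20% together with a positive visual image hit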;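 note: compound added about 3h40 before a 20 min TNFalpha stimulation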;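 for inhibition: signal is the nuclear over cytoplasmic p65 intensity ratio per well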). The following applies: HUVEC TNFa-induced p65 nuclear translocation; cell count: measured here: nuclei count (cytotoxicity indicator), at 2.08 µM; inhibition: at 2 µM, stronger effect = higher value, 0% TNFa-plus-vehicle, 100% no-TNFa wells.
Experiment [2] is described as follows: inhibitors of E-selectin induction by TNFa, primary screen, imaging, HUVEC, immunofluorescence, MLSMR starter and 10KST1 sets (AID 487).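 For inhibition: signal is fraction of cell area covered by stained E-selectin grains.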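 For nuclei count: 100% = median nuclei count of all wells on the same plate.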 As to conditions: HUVEC TNFalpha-induced E-selectin immunofluorescence imaging, at 2 µM; inhibition: stronger effect = higher value; nuclei count: measured here: cell number, toxicity.
Experiment [3] can be described thus: DUSP6 inhibitors restoring Erk phosphorylation by chemical complementation, primary imaging in DUSP6-transfected HeLa (AID 609;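 active = compounds giving at least 50% inhibition in the cell-based MKP-3 phosphatase rescue imaging test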;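 for inhibition: phospho-Erk level distribution per well compared with pooled transfected vehicle control wells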). The following applies: HeLa MKP-3 transfected, phospho-Erk imaging KS statistic, at 10 µM, cells stimulated with TPA for 15 min.
Experiment [4] concerns the target Dual specificity protein phosphatase 6 (Homo sapiens) (UniProt Q16828). The experiment is described as above. The following applies: HeLa MKP-3 transfected, phospho-Erk imaging KS statistic; at 10 µM; stronger effect = higher value; cells stimulated with TPA for 15 min.
Experiment [5] addresses Voltage-gated potassium channel subunit beta-2 (Rattus norvegicus) (UniProt P62483). In words: KvBeta enzyme negative modulators, primary screen, biochemical, NADPH fluorescence (AID 622;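 active = fluorescence slope higher than the sample average by over 3 SD, cut at about -0.22 in these data, passing the limit was not always enough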;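 note: slope of raw intensity against log time taken from 70 to 1610 s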). As to conditions: recombinant KvBeta, 4-cyanobenzaldehyde reduction, at 10 µM, stronger effect = higher value.
Experiment [6] has the same target. In words: KvBeta positive modulators, primary screen, biochemical, NADPH fluorescence (AID 623;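 active = NADPH fluorescence slope more negative than the mean of all samples by about 3 SD, 99.7% confidence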;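 note: fluorescence intensity change per second fitted from 20 to 320 s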). The following applies: Recombinant KvBeta, NADPH fluorescence decrease slope, 10 min; at 10 µM; stronger effect = lower value.
Experiment [7] concerns the target Alpha-2C adrenergic receptor (Homo sapiens) (UniProt P18825). Put plainly: modulators of alpha2C/GIRK thallium flux, primary screen, cell-based, HEK293 alpha2C/GIRK1/2 (AID 624;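 active = fluorescence slope after compound addition differing from the mean of all screened samples at 99.7% confidence, in either direction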;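 note: slope of fluorescence ratio to pre-addition baseline per second over 15 to 24 s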). The following applies: thallium flux BTC fluorescence, at 10 µM, actives lie on both sides.
The nature of experiment [8]: inhibitors of larval lipid processing in zebrafish, primary screen, whole organism, PED6 fluorescence, gall bladder and intestine (AID 686;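 active = a full or partial loss of lipid-probe fluorescence in the fish gall bladder, intestine or both, judged by eye; inactive = no fluorescence loss, or compound toxic to the fish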;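 note: larvae 5 to 7 days old with five fish per well; signal comes from phospholipase A2 cleavage of quenched PED6 carried via bile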). As to conditions: Zebrafish larvae PED6 lipid processing, fluorescence scoring; screened at 20 µM (by protocol). A digest of the protocol: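 System: live zebrafish larvae aged 5-7 days, whole organism; measure: graded gall bladder and intestinal fluorescence inhibition per well; incubation: overnight exposure; reagent: ingested quenched lipid PED6 at 100 nM; signal: By-eye fluorescence microscopy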

Experiment [9] can be described thus: inhibitors of Chlamydomonas gravitaxis, primary screen, whole organism, Chlamydomonas reinhardtii, WT vs cilia-less mutant, absorbance, 96-well (AID 463189;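 active = inhibition at or above 50% relative to wild type and mutant plate controls; inactive = inhibition below 50%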;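 note: 0% = wild type cc124 cells in DMSO and 100% = ciliumless bld1 mutant cells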). As to conditions: OD600 absorbance, 2 days, at 10 µM, stronger effect = higher value.
[10] abbreviates: measured here: cell density z-score.
[11] abbreviates: measured here: nuclear c-Myc green intensity z-score.
Where [12] appears, read: measured here: nuclear pErk red intensity z-score, stronger effect = higher value.

Chain of Dual specificity protein phosphatase 6 (Homo sapiens) (Q16828 whole entry, looked up): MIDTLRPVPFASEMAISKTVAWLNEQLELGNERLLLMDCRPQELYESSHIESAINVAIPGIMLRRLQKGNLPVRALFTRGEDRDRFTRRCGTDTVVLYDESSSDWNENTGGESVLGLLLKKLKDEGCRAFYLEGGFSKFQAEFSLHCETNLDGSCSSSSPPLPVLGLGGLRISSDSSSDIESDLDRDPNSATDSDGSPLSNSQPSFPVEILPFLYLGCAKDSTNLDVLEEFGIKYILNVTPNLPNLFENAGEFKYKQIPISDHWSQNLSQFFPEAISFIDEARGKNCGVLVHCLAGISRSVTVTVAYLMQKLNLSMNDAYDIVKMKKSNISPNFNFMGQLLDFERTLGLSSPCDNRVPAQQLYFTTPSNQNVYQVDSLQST
Chain of Alpha-2C adrenergic receptor (Homo sapiens) (P18825 whole entry, looked up): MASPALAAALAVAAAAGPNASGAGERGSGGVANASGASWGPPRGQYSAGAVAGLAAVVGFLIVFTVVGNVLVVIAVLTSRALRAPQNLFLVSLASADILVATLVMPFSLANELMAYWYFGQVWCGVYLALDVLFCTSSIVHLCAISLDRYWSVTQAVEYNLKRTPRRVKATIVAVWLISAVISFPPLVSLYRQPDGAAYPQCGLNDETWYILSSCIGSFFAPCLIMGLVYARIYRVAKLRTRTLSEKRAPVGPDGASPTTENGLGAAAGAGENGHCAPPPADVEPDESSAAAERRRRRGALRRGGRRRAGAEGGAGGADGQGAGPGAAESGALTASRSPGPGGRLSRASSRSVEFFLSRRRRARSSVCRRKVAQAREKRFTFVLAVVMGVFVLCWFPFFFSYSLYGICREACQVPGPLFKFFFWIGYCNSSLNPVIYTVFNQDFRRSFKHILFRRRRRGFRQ
Chain of Voltage-gated potassium channel subunit beta-2 (Rattus norvegicus) (P62483 whole entry, looked up): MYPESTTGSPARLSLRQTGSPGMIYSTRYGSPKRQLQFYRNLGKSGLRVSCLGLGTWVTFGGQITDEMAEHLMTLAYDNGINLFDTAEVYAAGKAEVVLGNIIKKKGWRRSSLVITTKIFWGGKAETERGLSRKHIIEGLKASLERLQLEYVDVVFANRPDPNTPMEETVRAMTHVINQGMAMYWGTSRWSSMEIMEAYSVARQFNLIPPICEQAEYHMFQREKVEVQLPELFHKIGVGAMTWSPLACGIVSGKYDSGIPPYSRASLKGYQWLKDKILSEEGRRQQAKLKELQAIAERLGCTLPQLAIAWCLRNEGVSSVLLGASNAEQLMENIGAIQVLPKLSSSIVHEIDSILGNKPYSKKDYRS

As usually defined, the inhibition is the relative decrease from the control value, in per cent. Regarding `COc1ccc(-c2ncncc2-c2csc(C)n2)c(O)c1`, in experiment [1], the cell count was determined as 573. Further, the inhibition in experiment [1] was -4.5% (inactive); in [2] it was -141% (inactive); in experiment [4], 1.9e-07% (inactive); in experiment [9] it was 3.68% (inactive). Moreover, the nuclei count in experiment [2] came out at 135%. The z-score in [3] (setting [10]) was 0.355; in experiment [3] (setting [11]) it was -1.54; in experiment [3] (setting [12]), -0.34. Also, the fluorescence slope in experiment [5] is -0.509 (inactive). The NADPH fluorescence slope in experiment [6] was -3.3e-05 (inactive). The slope in experiment [7] is 0.00463 (inactive). For the same compound, in [8], the outcome was inactive.

Turning to `COc1ccc2[nH]c(C)c(C(=O)CN3CC(C)OC(C)C3)c2c1` (stereo unspecified), the cell count in experiment [1] came out at 551. The inhibition in [1] is -0.3% (inactive); in experiment [2] it was -1% (inactive); in experiment [4], 3.5% (inactive); in [9] it was 7.59% (inactive). The nuclei count in experiment [2] stood at 143%. Also, the z-score in [3] (setting [10]) is -0.788; in [3] (setting [11]), 1.62; in [3] (setting [12]), -0.00446. Also, the fluorescence slope in [5] is -0.194 (inactive). The NADPH fluorescence slope in experiment [6] is 2.2e-05 (inactive). Moreover, in experiment [7], the slope was 0.00534 (inactive). Also, the compound was called inactive in [8].

As for `COC(=O)c1ccc(=O)n(Cc2ccc3c(c2)OCO3)c1`, in experiment [1], the cell count stood at 394. Further, the inhibition in [1] is -2.1% (inactive); in experiment [2], -128% (inactive); in [4] it was 2.46% (inactive); in experiment [9] it was -6.36% (inactive). The compound also gave a nuclei count in [2] of 137%. In addition, the z-score is 2.55 in [3] (setting [10]), 0.425 in experiment [3] (setting [11]) and -1.58 in experiment [3] (setting [12]). In addition, the fluorescence slope in experiment [5] was -0.427 (inactive). The NADPH fluorescence slope in [6] was -4.6e-05 (inactive). For the same compound, in experiment [7], the slope was 0.00627 (inactive). For the same compound, the compound was classed as inactive in experiment [8].

Turning to `Cc1occc(=O)c1OC(=O)Nc1ccccc1`, in experiment [1], the cell count is 477. The inhibition in experiment [1] is -8.6% (inactive); in [2], -106% (inactive); in experiment [4], 14% (inactive); in [9], -3.66% (inactive). Besides, in [2], the nuclei count turned out to be 154%. Moreover, the z-score in experiment [3] (setting [10]) is -0.12; in experiment [3] (setting [11]), 2.47; in experiment [3] (setting [12]), -1.69. Moreover, the fluorescence slope in experiment [5] was -0.524 (inactive). For the same compound, in experiment [6], the NADPH fluorescence slope was -2.3e-05 (inactive). Besides, the slope in experiment [7] was 0.00424 (inactive). The compound was classed as inactive in experiment [8].

`COCCCNC(=O)C(C#N)c1nc2ccccc2nc1N1CCN(Cc2ccccc2)CC1` (stereo unspecified): in experiment [1], the cell count stood at 630. For the same compound, the inhibition in [1] was -5.8% (inactive); in experiment [2] it was -33.3% (inactive); in experiment [4], -8.27% (inactive); in experiment [9], 33.7% (inactive). Moreover, in [2], the nuclei count was 156%. The figures for the z-score in experiment [3] (setting [10]), in experiment [3] (setting [11]) and in experiment [3] (setting [12]) were -0.882, -0.494 and -0.556, respectively. For the same compound, the fluorescence slope in experiment [5] was -0.472 (inactive). For the same compound, the NADPH fluorescence slope in [6] is -0.00034 (inactive). In addition, in experiment [7], the slope is 0.00118 (inactive). For the same compound, in experiment [8], the result was inactive.

As to `COc1ccc(OC)c2c(N)c(C#N)c(C(F)(F)C(F)(F)F)nc12`, the cell count in experiment [1] was 295. The inhibition in [1] was -8.5% (inactive); in experiment [2], 9% (inactive); in [4] it was 21% (inactive); in experiment [9] it was -13.9% (inactive). Besides, the nuclei count in experiment [2] came out at 85.5%. The z-score was 1 in experiment [3] (setting [10]), -1.13 in [3] (setting [11]) and -0.419 in experiment [3] (setting [12]). Further, in experiment [5], the fluorescence slope is -0.402 (inactive). In addition, the NADPH fluorescence slope in [6] was -3.3e-05 (inactive). In [7], the slope was 0.00519 (inactive). In experiment [8], the compound was called inactive.

With `CCNC(=O)Nn1c(C)nnc1C`, in experiment [1], the cell count was determined as 604. Further, the inhibition in experiment [1] was 5% (inactive); in [2] it was 15.6% (inactive); in experiment [4], -8.27% (inactive); in experiment [9] it was 7.13% (inactive). The same compound returned a nuclei count in experiment [2] of 129%. In addition, the z-score in [3] (setting [10]) was -0.49; in [3] (setting [11]), 0.191; in [3] (setting [12]), -0.43. In addition, the fluorescence slope in experiment [5] was -0.469 (inactive). In addition, the NADPH fluorescence slope in experiment [6] was -0.000298 (inactive). The slope in [7] is 0.00578 (inactive). Moreover, the outcome in experiment [8] was inactive.

The values above are taken from PubChem BioAssay.
